In ChEMBL document CHEMBL1122773 (1984):
In brackets after ≈: the same amount, converted by molar mass.

Experiments:
Clostridium cadaveris = assay: In vitro antibacterial activity against the anaerobic Clostridium cadaveris (Strain UC no.6510); type: functional
Method in brief: (§1)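 Agar dilution with serial twofold drug dilutions in Schaedler broth mixed into molten Wilkens-Chalgren agar. Plates prereduced 3 h under 85% N2/10% H2/5% CO2. Strains grown 48 h on Schaedler agar, suspended to 0.5 McFarland, and 0.001 mL spotted by replicator. All steps done anaerobically. Incubation 48 h at 37 °C. MIC is the least drug inhibiting growth; a faint film or fewer than three colonies scored negative.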

Clostridium tetani = assay: In vitro antibacterial activity against the anaerobic Clostridium tetani(Strain UC no.6521); type: functional
Method in brief: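 Agar dilution under anaerobic conditions. Serial twofold drug dilutions in Schaedler broth were mixed with molten Wilkins-Chalgren agar. Plates were prereduced 3 h (85% N2, 10% H2, 5% CO2). Strains were grown 48 h on Schaedler agar, suspended to 0.5 McFarland, and 0.001 mL spotted by replicator. Incubation was anaerobic, 37 °C, 48 h.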

Escherichia coli = assay: In vitro antibacterial activity against the aerobic Escherichia coli (Strain UC no.45); type: functional
Method in brief: (§2)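 Broth microdilution in brain/heart infusion broth with twofold drug dilutions. Inoculum was a standardized suspension giving 10⁵ viable cells/mL final. Plates were incubated 20 h at 37 °C. MIC (mcg/mL) = lowest concentration with no visible growth.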

Klebsiella pneumoniae = assay: In vitro antibacterial activity against the aerobic Klebsiella pneumoniae (Strain UC no.58); type: functional; method in brief: as §2
Mus musculus [1] = assay: Bioactivity in abscess, in Bacteroides fragilis infected mice following subcutaneous dose of 200 mg/kg after 360 mins of bleeding; type: functional
Method in brief: (§3)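 On day 7 post-infection, groups of five mice were given a single 200 mg/kg subcutaneous dose and killed at set times. Blood was taken by cardiac puncture and abscesses were excised. Activity was measured by standard microbiological assay.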

Mus musculus [2] = assay: Bioactivity in abscess, in Bacteroides fragilis infected mice following subcutaneous dose of 200 mg/kg after 45 mins of bleeding; type: functional; method in brief: as §3
Mus musculus [3] = assay: Bioactivity in abscess, in Bacteroides fragilis infected mice following subcutaneous dose of 200 mg/kg after 60 mins of bleeding; type: functional; method in brief: as §3
Mus musculus [4] = assay: Bioactivity in abscess, in Bacteroides fragilis infected mice following subcutaneous dose of 200 mg/kg after 90 mins of bleeding; type: functional; method in brief: as §3
Mus musculus [5] = assay: Bioactivity in blood, in Bacteroides fragilis infected mice following subcutaneous dose of 200 mg/kg after 45 mins of bleeding; type: functional; method in brief: as §3
Mus musculus [6] = assay: Bioactivity in blood, in Bacteroides fragilis infected mice following subcutaneous dose of 200 mg/kg after 60 mins of bleeding; type: functional; method in brief: as §3
Mus musculus [7] = assay: Bioactivity in blood, in Bacteroides fragilis infected mice following subcutaneous dose of 200 mg/kg after 90 mins of bleeding; type: functional; method in brief: as §3
Mus musculus [8] = assay: Bioactivity in blood, in Bacteroides fragilis infected mice following subcutaneous dose of 200 mg/kg after 120 mins of bleeding; type: functional; method in brief: as §3
Mus musculus [9] = assay: Bioactivity in blood, in Bacteroides fragilis infected mice following subcutaneous dose of 200 mg/kg after 15 mins of bleeding; type: functional; method in brief: as §3
Mus musculus [10] = assay: Bioactivity in blood, in Bacteroides fragilis infected mice following subcutaneous dose of 200 mg/kg after 150 mins of bleeding; type: functional; method in brief: as §3
Mus musculus [11] = assay: Bioactivity in blood, in Bacteroides fragilis infected mice following subcutaneous dose of 200 mg/kg after 30 mins of bleeding; type: functional; method in brief: as §3
Mus musculus [12] = assay: Bioactivity in blood, in Bacteroides fragilis infected mice following subcutaneous dose of 200 mg/kg after 360 mins of bleeding; type: functional; method in brief: as §3
Mus musculus [13] = assay: Bioactivity in abscess, in Bacteroides fragilis infected mice following subcutaneous dose of 200 mg/kg after 120 mins of bleeding; type: functional; method in brief: as §3
Mus musculus [14] = assay: Bioactivity in abscess, in Bacteroides fragilis infected mice following subcutaneous dose of 200 mg/kg after 15 mins of bleeding; type: functional; method in brief: as §3
Mus musculus [15] = assay: Bioactivity in abscess, in Bacteroides fragilis infected mice following subcutaneous dose of 200 mg/kg after 150 mins of bleeding; type: functional; method in brief: as §3
Mus musculus [16] = assay: Bioactivity in abscess, in Bacteroides fragilis infected mice following subcutaneous dose of 200 mg/kg after 30 mins of bleeding; type: functional; method in brief: as §3
[17] = tested on: Peptoniphilus asaccharolyticus; assay: In vitro antibacterial activity against the anaerobic Peptoccus aerogenes (Strain UC no.6319); type: functional; method in brief: as §1
Pseudomonas aeruginosa = assay: In vitro antibacterial activity against the aerobic Pseudomonas aeruginosa (Strain UC no.95); type: functional; method in brief: as §2
Proteus vulgaris = assay: In vitro antibacterial activity against the aerobic Proteus vulgaris (Strain UC no.93); type: functional; method in brief: as §2
Cutibacterium acnes = assay: In vitro antibacterial activity against the anaerobic Propionibacterium acnes(Strain UC no.6575); type: functional; method in brief: as §1
[18] = In vitro antibacterial activity against the aerobic Salmonella schottmuelleri (Strain UC no.126); type: functional; method in brief: as §2
[19] = In vitro antibacterial activity against the aerobic […] (Strain UC no.153); type: functional; method in brief: as §2
[20] = In vitro antibacterial activity against the aerobic […] (Strain UC no.871); type: functional; method in brief: as §2
[21] = In vitro antibacterial activity against the aerobic […] III(Strain UC no.3213); type: functional; method in brief: as §2
Staphylococcus aureus [22] = assay: In vitro antibacterial activity against the aerobic Staphylococcus aureus (Strain UC no.571); type: functional; method in brief: as §2
Staphylococcus aureus [23] = assay: In vitro antibacterial activity against the aerobic Staphylococcus aureus (Strain UC no.6675); type: functional; method in brief: as §2
Staphylococcus aureus [24] = assay: In vitro antibacterial activity against the aerobic Staphylococcus aureus (Strain UC no.6686); type: functional; method in brief: as §2
Staphylococcus aureus [25] = assay: In vitro antibacterial activity against the aerobic Staphylococcus aureus (Strain UC no.6688); type: functional; method in brief: as §2
Staphylococcus aureus [26] = assay: In vitro antibacterial activity against the aerobic Staphylococcus aureus (Strain UC no.6689); type: functional; method in brief: as §2
Staphylococcus aureus [27] = assay: In vitro antibacterial activity against the aerobic Staphylococcus aureus (Strain UC no.6691); type: functional; method in brief: as §2
Staphylococcus aureus [28] = assay: In vitro antibacterial activity against the aerobic Staphylococcus aureus (Strain UC no.6692); type: functional; method in brief: as §2
Staphylococcus aureus [29] = assay: In vitro antibacterial activity against the aerobic Staphylococcus aureus (Strain UC no.6693); type: functional; method in brief: as §2
Staphylococcus aureus [30] = assay: In vitro antibacterial activity against the aerobic Staphylococcus aureus (Strain UC no.6694); type: functional; method in brief: as §2
Staphylococcus aureus [31] = assay: In vitro antibacterial activity against the aerobic Staphylococcus aureus (Strain UC no.6695); type: functional; method in brief: as §2
Staphylococcus aureus [32] = assay: In vitro antibacterial activity against the aerobic Staphylococcus aureus (Strain UC no.6696); type: functional; method in brief: as §2
Staphylococcus aureus [33] = assay: In vitro antibacterial activity for minimum inhibition concentration (MIC) required to inhibit growth of Staphylococcus aureus; type: functional
Method in brief: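 Broth microdilution in brain/heart infusion broth, inoculated with a standardized suspension to a final 10^5 viable cells/mL. Incubation 20 h at 37 °C. MIC read as the lowest concentration preventing visible growth.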

Staphylococcus aureus [34] = assay: In vitro antibacterial activity against the aerobic Staphylococcus aureus (Strain UC no.570); type: functional; method in brief: as §2
Staphylococcus aureus [35] = assay: In vitro antibacterial activity against the aerobic Staphylococcus aureus (Strain UC no.746); type: functional; method in brief: as §2
[36] = In vitro antibacterial activity against the aerobic […] I(Strain UC no.41); type: functional; method in brief: as §2
Staphylococcus aureus [37] = assay: In vitro antibacterial activity against the aerobic Staphylococcus aureus (Strain UC no.76); type: functional; method in brief: as §2
Streptococcus pyogenes = assay: In vitro antibacterial activity against the aerobic Streptococcus pyogenes (Strain UC no.152)

CCC[C@@H]1C[C@@H](C(=O)N[C@@H]([C@H]2O[C@H](SC)[C@H](O)[C@@H](O)[C@H]2O)[C@H](C)Cl)N(C)C1 [CLINDAMYCIN]
MIC (Clostridium cadaveris): < 0.03 µg/mL
MIC (Clostridium tetani): < 0.03 µg/mL
MIC (Escherichia coli): > 25 µg/mL
MIC (Klebsiella pneumoniae): 12.5 µg/mL (≈ 29.4 µM)
A (Mus musculus [1]): 3 ug (g of abscess)-1
A (Mus musculus [2]): 26 ug (g of abscess)-1
A (Mus musculus [3]): 21 ug (g of abscess)-1
A (Mus musculus [4]): 13 ug (g of abscess)-1
B (Mus musculus [5]): 17 ug (g of abscess)-1
B (Mus musculus [6]): 12 ug (g of abscess)-1
B (Mus musculus [7]): 4 ug (g of abscess)-1
B (Mus musculus [8]): 3 ug (g of abscess)-1
B (Mus musculus [9]): 17 ug (g of abscess)-1
B (Mus musculus [10]): 1.4 ug (g of abscess)-1
B (Mus musculus [11]): 23 ug (g of abscess)-1
B (Mus musculus [12]): 0.2 ug (g of abscess)-1
A (Mus musculus [13]): 9 ug (g of abscess)-1
A (Mus musculus [14]): 16 ug (g of abscess)-1
A (Mus musculus [15]): 8 ug (g of abscess)-1
A (Mus musculus [16]): 22 ug (g of abscess)-1
MIC [17]: < 0.03 µg/mL
MIC (Pseudomonas aeruginosa): > 25 µg/mL
MIC (Proteus vulgaris): > 25 µg/mL
MIC (Cutibacterium acnes): < 0.03 µg/mL
MIC [18]: > 25 µg/mL
MIC [19]: < 0.012 µg/mL
MIC [20]: < 0.012 µg/mL
MIC [21]: < 0.012 µg/mL
MIC (Staphylococcus aureus [22]): 0.2 µg/mL (≈ 0.471 µM)
MIC (Staphylococcus aureus [23]): 0.05 µg/mL (≈ 0.118 µM)
MIC (Staphylococcus aureus [24]): 0.05 µg/mL (≈ 0.118 µM)
MIC (Staphylococcus aureus [25]): > 25 µg/mL
MIC (Staphylococcus aureus [26]): 0.05 µg/mL (≈ 0.118 µM)
MIC (Staphylococcus aureus [27]): 0.1 µg/mL (≈ 0.235 µM)
MIC (Staphylococcus aureus [28]): > 25 µg/mL
MIC (Staphylococcus aureus [29]): 0.05 µg/mL (≈ 0.118 µM)
MIC (Staphylococcus aureus [30]): > 25 µg/mL
MIC (Staphylococcus aureus [31]): 0.1 µg/mL (≈ 0.235 µM)
MIC (Staphylococcus aureus [32]): 0.1 µg/mL (≈ 0.235 µM)
MIC (Staphylococcus aureus [33]): > 25 µg/mL
MIC (Staphylococcus aureus [34]): 0.2 µg/mL (≈ 0.471 µM)
MIC (Staphylococcus aureus [35]): 0.05 µg/mL (≈ 0.118 µM)
MIC [36]: < 0.012 µg/mL
MIC (Staphylococcus aureus [37]): 0.05 µg/mL (≈ 0.118 µM)
MIC (Streptococcus pyogenes): < 0.012 µg/mL
